These results are taken from paper PMC4855835 (Chemical communications (Cambridge, England), 2016).

Some results are limits rather than exact numbers.

For series [1], the system named is sarcoma osteogenic (Saos-2) cells. Description: Cell viability of Saos-2 cells treated with precursors. In kind it is cell-based, human. The following applies: for concentration at which Saos-2 cells are inhibited: Fig. 4A and Fig. S6; for inhibitory activity at pH 8.0: hydrolysis of ester bond (Fig. S8). A digest of the protocol:
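Saos-2 osteosarcoma cells, which overexpress alkaline phosphatase, were exposed to a range of test compound (phosphorylated peptide precursor) concentrations for 48 h. Viability was plotted as log-dose response curves, and IC90 was taken at 48 h. Human marrow stromal HS-5 cells served as the normal-cell comparison.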

Series [2] in a line: Hydrogelation assay of self-assembly in water upon ALP addition. In kind it is physicochemical. The following applies: 1 mM, pH 7.4, ALP 3U/mL. A digest of the protocol:
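Self-assembly was screened by hydrogelation: the test compound at 1 mM in water, pH 7.4, was given alkaline phosphatase at 3 U/mL. The resulting state (gel, suspension or increased viscosity) was judged by eye. Nanostructures formed under the same conditions were imaged by TEM after 24 h.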

A further series concerns Saos-2 cells. Briefly: Saos-2 cell viability with co-incubated ALP inhibitors or cell death inhibitors. In kind it is cell-based, human. The conditions noted are these: 48h; for effect of pan-caspase inhibitor zVAD-fmk on death of treated Saos-2 cells: 1p 20 μM, 2p 50 μM, 3p 20 μM, zVAD-fmk 45 μM; for effect of L-Phe on viability of treated Saos-2 cells / effect of levamisole on viability of treated Saos-2 cells: 1p 50 μM, 3p 50 μM, 2p 200 μM; for effect of L-Phe on viability of treated Saos-2 cells: L-Phe 1 mM; for effect of levamisole on viability of treated Saos-2 cells: levamisole 1 mM; for effect of necroptosis inhibitor Nec-1 on death of treated Saos-2 cells: Nec-1 50 μM. A digest of the protocol: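 Saos-2 cells were treated for 48 h with test compound plus an inhibitor. ALP inhibitors were levamisole 1 mM (tissue-nonspecific ALP) or L-phenylalanine 1 mM (placental ALP), with test compound at 50 or 200 µM. Death-pathway inhibitors were pan-caspase zVAD-fmk 45 µM or Nec-1 50 µM. Read-out was cell viability.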

The next series is described as follows: Static light scattering. The format is physicochemical. The following applies: pH7.4 PBS buffer, before ALP. A digest of the protocol: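 Static light scattering was measured on test compound solutions (12.5–50 µM) in pH 7.4 PBS, before and 24 h after adding alkaline phosphatase (2 U/mL). Scattering angle was 30 degrees; read-out was scattered intensity.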

For series [3], the system named is sarcoma osteogenic (Saos-2) cells. The following applies: read-out: IC50 of carboplatin; 72 h; cited from earlier work.

As for `CNC(=O)[C@@H](Cc1ccc(OP(=O)(O)O)cc1)NC(=O)[C@@H](Cc1ccccc1)NC(=O)[C@@H](Cc1ccccc1)NC(=O)Cc1ccc2ccccc2c1` [1p], in series [1], the “concentration at which Saos-2 cells are inhibited” value is at least 50 µM and the “inhibitory activity at pH 8.0” value is “remains”. In addition, the “state of the solution after addition of ALP” value (shortened to “state of the solution”) in series [2] is on record as “turns into a hydrogel”. Besides, in the series on Saos-2 cells, the “effect of pan-caspase inhibitor zVAD-fmk on death of treated Saos-2 cells” value (“effect of pan-caspase inhibitor zVAD-fmk” below) is listed as “only slightly protects”, the “effect of L-Phe on viability of treated Saos-2 cells” value (from here on “effect of L-Phe”) is given as “unable to rescue the cells”, the “effect of levamisole on viability of treated Saos-2 cells” value (from here on “effect of levamisole”) is on record as “increases the cell viability” and the “effect of necroptosis inhibitor Nec-1 on death of treated Saos-2 cells” value is reported as “significantly protects”. In the series “Static light scattering”, the “aggregation behaviour by SLS at 50 μM” value was “starts to aggregates”.
Turning to `NNC(=O)[C@@H](Cc1ccc(OP(=O)(O)O)cc1)NC(=O)[C@@H](Cc1ccccc1)NC(=O)[C@@H](Cc1ccccc1)NC(=O)Cc1ccc2ccccc2c1` [2p], the “concentration at which Saos-2 cells are inhibited” value in series [1] was at least 50 µM. The “state of the solution” value in series [2] is on record as “turns into a hydrogel”. Also, in the series on Saos-2 cells, the “effect of pan-caspase inhibitor zVAD-fmk” value is recorded as “only slightly protects”, the “effect of L-Phe” value is given as “unable to rescue the cells”, the “effect of levamisole” value is “increases the cell viability” and the “effect of necroptosis inhibitor Nec-1 on death of treated Saos-2 cells” value is listed as “significantly protects”.
With `COC(=O)[C@@H](Cc1ccc(OP(=O)(O)O)cc1)NC(=O)[C@@H](Cc1ccccc1)NC(=O)[C@@H](Cc1ccccc1)NC(=O)Cc1ccc2ccccc2c1` [3p], in series [1], the “concentration at which Saos-2 cells are inhibited” value was at least 50 µM and the “inhibitory activity at pH 8.0” value was “decreases”. Also, in series [2], the “state of the solution” value is on record as “forms a suspension”. In addition, in the series on Saos-2 cells, the “effect of pan-caspase inhibitor zVAD-fmk” value was “only slightly protects”, the “effect of L-Phe” value was “unable to rescue the cells”, the “effect of levamisole” value is recorded as “increases the cell viability” and the “effect of necroptosis inhibitor Nec-1 on death of treated Saos-2 cells” value is on record as “significantly protects”.
As for `O=C(Cc1ccc2ccccc2c1)N[C@H](Cc1ccccc1)C(=O)N[C@H](Cc1ccccc1)C(=O)N[C@H](Cc1ccc(OP(=O)(O)O)cc1)C(=O)O` [4p], the “concentration at which Saos-2 cells are inhibited” value in series [1] is reported as “about 500 μM”. Besides, the “state of the solution” value in series [2] is “becomes more viscous”.
Turning to `N.N.O=C([O-])C1(C(=O)[O-])CCC1.[Pt+2]` [carboplatin], in series [3], the IC50 was 198 µM.
